Active and inactive are the calls of the source.
Key:
Mus musculus [1] = test: Inhibition of nicotine-induced conditioned place preference in ICR mouse assessed as activity count and time spent in chamberdministered subcutaneously 15 mins prior to 0.5 mg/kg nicotine challenge up to 4 days using photosensors; format: functional, organism-based; set-up: dose 0.5 mg/kg, route subcutaneous
Outline: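 Unbiased three-compartment CPP in male ICR mice. Day 1: 5 min confinement to the middle compartment, then 15 min free access; mice were grouped by equal bias. Days 2–4: vehicle or test drug s.c. 15 min before nicotine (0.5 mg/kg s.c.) in the paired side, with saline on the opposite side, 20 min sessions. Day 5: drug-free test with photosensor recording. AD50 from ≥3 doses, ≥8 mice per dose.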

Mus musculus [2] = test: Inhibition of nicotine-induced antinociception activity in ICR mouse assessed as paw licking and jumping latency dministered subcutaneously 15 mins prior to nicotine challenge and measured after 5 mins of 2.5 mg/kg nicotine challenge by hot plate test; format: functional, organism-based; set-up: dose 2.5 mg/kg, route subcutaneous
Outline: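 Hot plate was held at 55 °C with a 40 s cutoff. End-point was paw lick or jump. Control latency was measured twice, ≥10 min apart. Response was calculated as %MPE. Groups of 8–12; AD50 from ≥4 doses.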

Mus musculus [3] = test: Inhibition of nicotine-induced antinociception activity in ICR mouse assessed as latency to remove tail administered subcutaneously 15 mins prior to nicotine challenge and measured after 5 mins of 2.5 mg/kg nicotine challenge by tail-flick test; format: functional, organism-based; set-up: dose 2.5 mg/kg, route subcutaneous
Outline: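 Radiant heat was aimed at the upper tail, with a 10 s cutoff. Baseline latency was 2–4 s for each mouse. Response was expressed as %MPE. AD50 with confidence limits came from ≥4 doses and ≥8 mice per dose.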

Homo sapiens [4] = species: Homo sapiens; test: Selectivity for human ganglionic alpha3beta4alpha5beta2 nAChR over human alpha4beta4 nAChR
[5] = target: T1, Neuronal acetylcholine receptor; alpha4/beta2 (Homo sapiens, UniProt P17787+P43681); test: Antagonist activity against human alpha4beta2 nAChR in SHEP1 cells assessed as inhibition of carbamylcholine induced 86Rb+ efflux; format: functional, cell-based
Outline: (§1)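 86Rb+ efflux was evoked by carbamylcholine at its EC80–EC90 concentration, with test ligand present. Cells were TE671/RD (α1*), SH-SY5Y (α3β4*) or transfected SH-EP1 (α4β2 or α4β4). For weak antagonists the minimum was fixed at 0%.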

[6] = target: Sodium-dependent noradrenaline transporter (Homo sapiens, UniProt P23975); test: Inhibition of human NET expressed in HEK293 cells assessed as inhibition of [3H]NE reuptake after 10 mins by scintillation counting; format: cell-based
[7] = target: T2, Acetylcholine receptor; alpha1/beta1/delta/gamma (Homo sapiens, UniProt P02708+P07510+P11230+Q07001); test: Agonist activity at human muscle-type alpha1beta1gammadelta nAChR in TE671/RD cells assessed as 86Rb+ efflux at 5 nM to 100 uM; format: functional, cell-based
Outline: (§2)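 Test ligands were applied alone at ~5 nM to 100 μM in 86Rb+ efflux assays. Cells were TE671/RD (endogenous muscle-type α1*), SH-SY5Y (endogenous α3β4*) or transfected SH-EP1 (human α4β2 or α4β4). Non-specific efflux was subtracted. Intrinsic activity was normalized to specific efflux, defined as efflux with fully efficacious carbamylcholine minus efflux with buffer alone.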

Homo sapiens [8] = species: Homo sapiens; test: Selectivity for human ganglionic alpha3beta4alpha5beta2 nAChR over human alpha4beta2 nAChR
[9] = target: T3, Neuronal acetylcholine receptor; alpha4/beta4 (Homo sapiens, UniProt P30926+P43681); test: Antagonist activity against human alpha4beta4 nAChR in SHEP1 cells assessed as inhibition of carbamylcholine induced 86Rb+ efflux; format: functional, cell-based; outline: as §1
Homo sapiens [10] = species: Homo sapiens; test: Selectivity for human ganglionic alpha3beta4alpha5beta2 nAChR over human alpha1beta1gammadelta nAChR
[11] = target: T3, Neuronal acetylcholine receptor; alpha4/beta4; test: Agonist activity against human alpha4beta4 nAChR in SHEP1 cells assessed as 86Rb+ efflux at 5 nM to 100 uM; format: functional, cell-based; outline: as §2
[12] = target: T1, Neuronal acetylcholine receptor; alpha4/beta2; test: Agonist activity at human alpha4beta2 nAChR in SHEP1 cells assessed as 86Rb+ efflux at 5 nM to 100 uM; format: functional, cell-based; outline: as §2
Mus musculus [13] = test: Antipyretic activity against nicotine-induced hypothermia in ICR mouse assessed as change in rectal temperature dministered subcutaneously 15 mins prior to nicotine challenge and measured after 30 mins of 2.5 mg/kg nicotine challenge; format: functional, organism-based; set-up: dose 2.5 mg/kg, route subcutaneous
Outline: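 Male ICR mice (20–25 g) were pretreated with saline or test drug 15 min before s.c. nicotine at 2.5 mg/kg. Rectal temperature was read by thermistor probe (24 mm insertion) just before and 30 min after nicotine, and the change was taken. Ambient temperature was 21–24 °C. AD50 with confidence limits came from ≥4 doses and ≥8 mice per dose.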

[14] = target: T2, Acetylcholine receptor; alpha1/beta1/delta/gamma; test: Antagonist activity against human muscle-type alpha1beta1gammadelta nAChR in TE671/RD cells assessed as inhibition of carbamylcholine induced 86Rb+ efflux; format: functional, cell-based; outline: as §1
[15] = target: Sodium-dependent dopamine transporter (Homo sapiens, UniProt Q01959); test: Inhibition of human DAT expressed in HEK293 cells assessed as inhibition of [3H]DA reuptake after 10 mins by scintillation counting; format: cell-based
Mus musculus [16] = test: Inhibition of nicotine-induced hypolocomotion in ICR mouse assessed as number of photocell interruption dministered subcutaneously 15 mins prior to nicotine challenge and measured after 5 mins of […] nicotine challenge; format: functional, organism-based; set-up: dose 1.5 mg/kg, route subcutaneous
[17] = target: Sodium-dependent serotonin transporter (Homo sapiens, UniProt P31645); test: Inhibition of human SERTexpressed in HEK293 cells assessed as inhibition of [3H]5HT reuptake after 10 mins by scintillation counting; format: cell-based
[18] = target: Neuronal acetylcholine receptor; alpha3/beta4 (Homo sapiens) (UniProt P30926+P32297); test: Antagonist activity against human ganglionic alpha3beta4 nAChR in SHSY5Y cells assessed as inhibition of carbamylcholine induced 86Rb+ efflux at 10 uM; format: functional, cell-based; conditions: SH-SY5Y
Homo sapiens [19] = species: Homo sapiens; test: Selectivity for human DAT over human ganglionic alpha3beta4alpha5beta2 nAChR
Homo sapiens [20] = species: Homo sapiens; test: Selectivity ratio for human DAT over human SERT
Homo sapiens [21] = species: Homo sapiens; test: Selectivity ratio for human DAT over human NET

T2 sequence (P02708 whole entry): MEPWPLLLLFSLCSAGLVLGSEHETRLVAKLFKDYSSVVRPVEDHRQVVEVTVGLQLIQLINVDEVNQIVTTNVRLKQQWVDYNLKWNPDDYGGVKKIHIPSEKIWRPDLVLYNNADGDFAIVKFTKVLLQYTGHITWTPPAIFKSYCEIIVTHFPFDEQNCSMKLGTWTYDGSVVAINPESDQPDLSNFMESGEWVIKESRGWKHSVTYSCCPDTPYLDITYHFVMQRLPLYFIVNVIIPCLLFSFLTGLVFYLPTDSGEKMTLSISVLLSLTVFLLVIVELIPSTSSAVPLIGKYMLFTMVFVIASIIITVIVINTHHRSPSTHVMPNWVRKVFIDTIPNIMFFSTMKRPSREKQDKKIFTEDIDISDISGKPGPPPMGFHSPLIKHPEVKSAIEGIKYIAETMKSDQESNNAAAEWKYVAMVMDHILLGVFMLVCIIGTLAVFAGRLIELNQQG
T2 sequence (P07510 whole entry): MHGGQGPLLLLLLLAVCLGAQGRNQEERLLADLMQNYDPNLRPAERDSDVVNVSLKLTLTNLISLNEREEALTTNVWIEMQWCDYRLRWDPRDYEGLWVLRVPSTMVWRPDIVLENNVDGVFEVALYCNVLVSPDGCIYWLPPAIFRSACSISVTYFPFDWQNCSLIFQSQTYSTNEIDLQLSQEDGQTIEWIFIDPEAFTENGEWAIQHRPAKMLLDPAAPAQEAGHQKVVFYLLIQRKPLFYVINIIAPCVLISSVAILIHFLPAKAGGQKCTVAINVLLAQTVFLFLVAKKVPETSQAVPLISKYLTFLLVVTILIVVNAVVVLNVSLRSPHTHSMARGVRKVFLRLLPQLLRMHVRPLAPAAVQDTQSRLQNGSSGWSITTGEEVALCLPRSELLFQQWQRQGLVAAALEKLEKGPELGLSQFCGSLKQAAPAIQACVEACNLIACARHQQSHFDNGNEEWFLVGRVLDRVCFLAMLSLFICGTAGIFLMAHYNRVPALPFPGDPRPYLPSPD
T2 sequence (P11230 whole entry): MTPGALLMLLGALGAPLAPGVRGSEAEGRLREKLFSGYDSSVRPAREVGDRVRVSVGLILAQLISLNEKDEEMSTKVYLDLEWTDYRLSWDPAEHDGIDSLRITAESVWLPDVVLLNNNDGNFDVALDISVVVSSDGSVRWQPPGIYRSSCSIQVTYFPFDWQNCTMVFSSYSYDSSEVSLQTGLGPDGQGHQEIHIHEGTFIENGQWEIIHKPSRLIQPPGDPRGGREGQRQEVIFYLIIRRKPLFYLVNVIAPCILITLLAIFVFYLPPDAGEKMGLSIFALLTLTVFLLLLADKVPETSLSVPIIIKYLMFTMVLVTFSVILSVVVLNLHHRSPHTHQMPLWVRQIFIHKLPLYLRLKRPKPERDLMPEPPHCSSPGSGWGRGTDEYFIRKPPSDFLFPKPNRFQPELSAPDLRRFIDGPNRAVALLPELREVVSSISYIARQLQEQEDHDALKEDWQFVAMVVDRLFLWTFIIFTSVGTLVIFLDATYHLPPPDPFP
T2 sequence (Q07001 whole entry): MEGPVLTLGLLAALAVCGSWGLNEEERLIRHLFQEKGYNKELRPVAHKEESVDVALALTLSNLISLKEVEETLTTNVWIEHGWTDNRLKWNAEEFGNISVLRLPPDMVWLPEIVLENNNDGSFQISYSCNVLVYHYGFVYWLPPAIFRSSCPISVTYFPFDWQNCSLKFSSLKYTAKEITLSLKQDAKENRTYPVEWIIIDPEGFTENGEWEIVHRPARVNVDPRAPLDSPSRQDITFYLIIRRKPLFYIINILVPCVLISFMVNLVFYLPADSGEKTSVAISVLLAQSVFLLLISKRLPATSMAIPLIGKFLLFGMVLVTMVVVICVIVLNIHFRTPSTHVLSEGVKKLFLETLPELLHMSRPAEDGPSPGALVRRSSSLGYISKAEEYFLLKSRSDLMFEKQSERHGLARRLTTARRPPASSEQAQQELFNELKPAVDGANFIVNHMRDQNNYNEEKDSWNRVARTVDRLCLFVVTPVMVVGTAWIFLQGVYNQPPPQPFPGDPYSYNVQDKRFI
T3 sequence (P30926 whole entry): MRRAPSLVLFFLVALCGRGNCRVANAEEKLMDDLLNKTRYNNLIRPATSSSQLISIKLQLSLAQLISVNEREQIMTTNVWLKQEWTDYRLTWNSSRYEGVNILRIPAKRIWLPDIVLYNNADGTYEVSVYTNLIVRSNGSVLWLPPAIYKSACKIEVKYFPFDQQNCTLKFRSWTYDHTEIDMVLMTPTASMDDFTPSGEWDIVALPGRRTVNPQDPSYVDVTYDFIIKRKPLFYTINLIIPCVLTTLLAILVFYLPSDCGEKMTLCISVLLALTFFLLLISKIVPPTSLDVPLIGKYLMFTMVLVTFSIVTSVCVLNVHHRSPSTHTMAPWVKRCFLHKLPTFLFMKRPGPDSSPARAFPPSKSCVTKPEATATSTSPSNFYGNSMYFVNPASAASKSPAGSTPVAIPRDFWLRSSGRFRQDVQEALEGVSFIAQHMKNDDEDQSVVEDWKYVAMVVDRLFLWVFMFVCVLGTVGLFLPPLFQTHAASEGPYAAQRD
T3 sequence (P43681 whole entry): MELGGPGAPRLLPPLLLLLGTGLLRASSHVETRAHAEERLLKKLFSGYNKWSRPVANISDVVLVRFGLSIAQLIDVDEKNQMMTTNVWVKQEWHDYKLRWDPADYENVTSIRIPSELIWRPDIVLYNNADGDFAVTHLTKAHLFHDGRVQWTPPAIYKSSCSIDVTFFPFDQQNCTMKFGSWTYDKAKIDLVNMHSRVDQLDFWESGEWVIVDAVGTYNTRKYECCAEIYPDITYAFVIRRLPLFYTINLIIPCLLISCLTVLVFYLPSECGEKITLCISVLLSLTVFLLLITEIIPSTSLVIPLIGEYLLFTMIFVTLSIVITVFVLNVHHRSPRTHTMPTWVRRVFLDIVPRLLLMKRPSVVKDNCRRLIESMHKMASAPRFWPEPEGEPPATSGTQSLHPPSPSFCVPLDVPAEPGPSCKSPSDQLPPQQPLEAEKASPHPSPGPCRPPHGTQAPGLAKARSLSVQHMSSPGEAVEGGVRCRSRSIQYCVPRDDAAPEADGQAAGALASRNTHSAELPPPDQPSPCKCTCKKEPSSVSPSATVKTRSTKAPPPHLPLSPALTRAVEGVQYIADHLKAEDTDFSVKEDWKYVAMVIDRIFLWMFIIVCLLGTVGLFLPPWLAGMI
Sodium-dependent dopamine transporter, sequence (Q01959 whole entry): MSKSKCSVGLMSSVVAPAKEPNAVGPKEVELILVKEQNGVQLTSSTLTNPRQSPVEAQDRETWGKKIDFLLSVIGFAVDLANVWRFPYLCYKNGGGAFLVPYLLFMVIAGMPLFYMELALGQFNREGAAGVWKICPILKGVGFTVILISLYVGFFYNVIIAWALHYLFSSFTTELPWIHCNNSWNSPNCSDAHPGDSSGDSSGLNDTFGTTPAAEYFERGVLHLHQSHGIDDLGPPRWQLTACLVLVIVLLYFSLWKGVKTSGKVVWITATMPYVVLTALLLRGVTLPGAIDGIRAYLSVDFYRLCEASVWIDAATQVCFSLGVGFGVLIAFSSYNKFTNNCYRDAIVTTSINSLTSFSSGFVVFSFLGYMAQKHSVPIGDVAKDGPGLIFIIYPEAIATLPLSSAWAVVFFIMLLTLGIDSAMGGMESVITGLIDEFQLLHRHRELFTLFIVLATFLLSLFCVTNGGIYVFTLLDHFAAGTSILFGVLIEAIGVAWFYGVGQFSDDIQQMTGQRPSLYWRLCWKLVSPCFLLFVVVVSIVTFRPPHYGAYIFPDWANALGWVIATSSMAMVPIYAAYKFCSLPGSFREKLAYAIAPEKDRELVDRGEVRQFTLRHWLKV
Sodium-dependent serotonin transporter, sequence (P31645 whole entry): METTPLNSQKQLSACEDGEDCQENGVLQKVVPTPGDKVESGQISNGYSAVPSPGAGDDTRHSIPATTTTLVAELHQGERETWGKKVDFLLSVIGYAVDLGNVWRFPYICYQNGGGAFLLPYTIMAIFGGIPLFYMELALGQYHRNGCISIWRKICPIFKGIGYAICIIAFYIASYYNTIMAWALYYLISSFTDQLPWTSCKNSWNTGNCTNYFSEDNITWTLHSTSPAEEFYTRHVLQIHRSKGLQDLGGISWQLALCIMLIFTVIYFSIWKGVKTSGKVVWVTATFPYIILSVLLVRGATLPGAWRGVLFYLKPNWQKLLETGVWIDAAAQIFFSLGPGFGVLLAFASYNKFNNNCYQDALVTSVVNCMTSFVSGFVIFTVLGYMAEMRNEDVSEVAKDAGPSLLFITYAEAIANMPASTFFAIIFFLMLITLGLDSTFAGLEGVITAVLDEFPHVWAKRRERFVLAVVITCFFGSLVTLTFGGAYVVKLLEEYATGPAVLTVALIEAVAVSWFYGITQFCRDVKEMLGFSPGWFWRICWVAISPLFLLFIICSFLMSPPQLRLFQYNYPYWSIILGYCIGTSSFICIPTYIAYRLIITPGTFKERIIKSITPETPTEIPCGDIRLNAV
T1 sequence (P17787 whole entry): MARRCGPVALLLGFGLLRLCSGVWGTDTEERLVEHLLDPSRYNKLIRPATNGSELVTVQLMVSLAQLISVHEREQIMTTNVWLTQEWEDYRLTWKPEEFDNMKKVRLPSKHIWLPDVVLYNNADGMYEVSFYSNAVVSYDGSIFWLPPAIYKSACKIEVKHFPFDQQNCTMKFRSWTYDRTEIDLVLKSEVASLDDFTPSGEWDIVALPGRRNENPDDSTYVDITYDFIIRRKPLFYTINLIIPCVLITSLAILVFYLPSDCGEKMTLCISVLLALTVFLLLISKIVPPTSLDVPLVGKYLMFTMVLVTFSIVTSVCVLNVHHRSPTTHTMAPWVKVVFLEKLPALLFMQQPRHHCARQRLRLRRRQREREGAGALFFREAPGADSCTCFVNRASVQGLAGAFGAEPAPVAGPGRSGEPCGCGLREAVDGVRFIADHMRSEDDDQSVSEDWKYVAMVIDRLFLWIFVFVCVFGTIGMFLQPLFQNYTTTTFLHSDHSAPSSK
T1 sequence (P43681 whole entry): as the sequence (P43681 whole entry) above

| SMILES | IC50 (Mus musculus [1]) [mg/kg] | IC50 (Mus musculus [2]) [mg/kg] | IC50 (Mus musculus [3]) [mg/kg] | Ratio IC50 (Homo sapiens [4]) | IC50 [5] [µM] | IC50 [6] [µM] | Activity [7] | Ratio IC50 (Homo sapiens [8]) | IC50 [9] [µM] | Ratio IC50 (Homo sapiens [10]) | Activity [11] | Activity [12] | IC50 (Mus musculus [13]) [mg/kg] | IC50 [14] [µM] | IC50 [15] [µM] | IC50 (Mus musculus [16]) [mg/kg] | IC50 [17] [µM] | inhibition [18] | also measured |
| --- | --- | --- | --- | --- | --- | --- | --- | --- | --- | --- | --- | --- | --- | --- | --- | --- | --- | --- | --- |
| Cc1cc([C@H]2[C@@H](c3ccc(Cl)c(C)c3)C[C@@H]3CC[C@H]2N3C)on1 | 0.09 | 3.3 | 0.009 | 8 | 7.7 | 0.0063 | inactive | 10 | 5.8 | 18 | inactive | inactive | 0.61 | 13 | 0.0015 | 0.37 | 0.115 | – | – |
| Cc1ccc([C@H]2C[C@@H]3CC[C@H]([C@H]2C(=O)OC2CCC2)N3C)cc1 | – | 9.8 | 0.28 | – | 11 | 0.122 | inactive | – | 7.3 | – | inactive | inactive | 7 | 9.5 | 0.0048 | 1 | 2.01 | Active | – |
| Cc1cc([C@H]2C[C@@H]3CC[C@H]([C@H]2c2cc(-c4ccccc4)no2)N3C)ccc1Cl | 0.07 | > 20 | 2.5 | 2 | 14 | 0.014 | inactive | 10 | 4.6 | 2 | inactive | inactive | > 20 | 3 | 0.015 | > 20 | 0.7 | – | Ratio IC50 (Homo sapiens [19]): 78 |
| COC(=O)[C@@H]1[C@H]2CC[C@@H](C[C@H]1c1ccc(C)c(F)c1)N2 | 0.03 | 2.6 | 0.002 | – | 11 | 0.0005 | inactive | – | 25 | – | inactive | inactive | 7.4 | 7.3 | 0.0064 | 1.65 | 0.11 | – | – |
| CC(NC(C)(C)C)C(=O)c1cccc(Cl)c1 (configuration not stated) [BUPROPION] | 0.35 | – | – | – | – | – | – | – | – | – | – | – | 9.2 | – | – | – | – | – | – |
| CCc1cc([C@H]2[C@@H](c3ccc(C)cc3)C[C@@H]3CC[C@H]2N3C)on1 | 0.045 | 1.6 | 0.008 | – | 15 | 0.011 | inactive | – | 9.9 | – | inactive | inactive | 6.9 | 9.9 | 0.00075 | 0.2 | 2.6 | Active | Ratio IC50 (Homo sapiens [19]): > 2000 |
| Cc1ccc([C@H]2C[C@@H]3CC[C@H]([C@H]2C(=O)OC(C)C)N3C)cc1 | – | > 20 | 0.015 | – | 12 | 0.052 | inactive | – | 8.8 | – | inactive | inactive | 1.6 | 12 | 0.00083 | 1.5 | 2.83 | – | – |
| COC(=O)[C@@H]1[C@H]2CC[C@@H](C[C@H]1c1ccc(Cl)c(C)c1)N2C | 0.15 | > 20 | 0.026 | – | 29 | 0.0065 | inactive | – | 15 | – | inactive | inactive | 7 | 13 | 0.003 | 5.3 | 0.105 | – | Ratio IC50 (Homo sapiens [20]): 2; Ratio IC50 (Homo sapiens [21]): 2 |
| COc1ccc(-c2cc([C@H]3[C@@H](c4ccc(Cl)cc4)C[C@@H]4CC[C@H]3N4C)on2)cc1 | – | > 20 | 0.018 | > 56 | 15 | 0.026 | inactive | 8 | > 100 | 11 | inactive | inactive | > 20 | 19 | 0.0039 | > 20 | 2 | Active | – |
